GASC1 inh: blocks human GASC-1 (KDM4C) demethylase activity | Q9H3R0 | GST-KDM4C 2-372, H3K9me3 peptide, LANCE TR-FRET | inhibition, % at 12.5 µM | actives 0.15% (n = 96,000) | AID 720574;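 active means mean replicate inhibition above about 25%, with at least 55% of replicates also reaching it, limit read from the data, passing the limit was not always enough; inconclusive means only one of those two conditions met; inactive means neither condition met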
Target sequence (Q9H3R0 2-372 limits assumed): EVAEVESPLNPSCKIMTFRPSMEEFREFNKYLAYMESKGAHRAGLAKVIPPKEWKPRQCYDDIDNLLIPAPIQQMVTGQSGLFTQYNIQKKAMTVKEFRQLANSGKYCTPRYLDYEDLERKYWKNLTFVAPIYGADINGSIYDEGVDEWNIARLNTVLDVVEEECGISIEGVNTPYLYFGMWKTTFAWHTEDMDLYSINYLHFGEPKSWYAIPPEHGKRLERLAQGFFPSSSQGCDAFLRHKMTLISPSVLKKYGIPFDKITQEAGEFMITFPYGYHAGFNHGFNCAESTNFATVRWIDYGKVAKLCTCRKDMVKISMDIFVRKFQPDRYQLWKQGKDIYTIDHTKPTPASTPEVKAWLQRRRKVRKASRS
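System – N-terminal GST-fused human GASC-1 (KDM4C) fragment, residues 2-372 · Input – enzyme final amount 10 nM · Technique – LANCE TR-FRET, Eu antibody, ULight-streptavidin, EDTA, ex 340 nm, em 618/671 nm · Medium – HEPES buffer, pH 7.5, plus ascorbate · Incubation – enzyme reaction 30 min, then detection 60 min, both room temperature · Reagent – H3K9me3 peptide with Fe(II)/2OG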
T cruzi growth-1: T. cruzi proliferation inhibition | T. cruzi beta-gal in NIH3T3, GalScreen luminescence, 90 h | inhibition, % at 8.34 µM | actives 5.9% (n = 77,000);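 active means mean inhibition above about 93%, with at least 55% of replicates each passing it, limit read from the data, passing the limit was not always enough; inconclusive means only one of those two conditions holds; inactive means neither condition holds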
IDH1 mut inh: IDH1 R132H (human) inhibition; actives 0.18% (n = 70,000); IDH1 R132H reductase, diaphorase/resazurin fluorescence, 60 min; AID 624101; inhibition, % at 10 µM; in the data active means inhibition above about 34%; inconclusive means no clear call, values can overlap the other calls; inactive means below about 11%
T cruzi growth-2: Trypanosoma cruzi proliferation inhibition | T. cruzi beta-gal in NIH3T3, GalScreen luminescence, 90 h | inhibition, % at 8.35 µM | AID 651739 | shares compounds with T cruzi growth-1 | actives 72% (n = 5,600);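 active means mean replicate inhibition above about 95% and at least 55% of replicates individually reaching it, limit read from the data; inconclusive means only one of the two criteria is met; inactive means neither criterion is met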
T cruzi growth-3: blocks T. cruzi growth in NIH3T3 host cells; inhibition, % at 2.09 µM; T. cruzi beta-gal in NIH3T3, GalScreen luminescence, 90 h; shares compounds with T cruzi growth-1; actives 21% (n = 5,600);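 active means mean inhibition above about 95%, with at least 55% of replicates also reaching it, limit read from the data; inconclusive means meets just one of the two conditions; inactive means meets neither condition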
3T3 cytotox: NIH/3T3 (mouse) viability loss. shares compounds with T cruzi growth-1. NIH/3T3 viability, CellTiter-Glo ATP luminescence, 90 h. cytotoxicity (signal decrease), % at 8.35 µM. actives 14% (n = 5,600);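 active means mean signal decrease across replicates above about 35% based on untreated-well scatter, with enough replicates individually passing, limit read from the data; inconclusive means no rule stated though some were filed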
3T3 cytotox 2: kills mouse NIH/3T3 fibroblasts | shares compounds with T cruzi growth-1 | inhibition, % at 24.9 µM | AID 651744 | NIH/3T3 viability, CellTiter-Glo ATP luminescence, 90 h | actives 56% (n = 5,600);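 active means mean loss of cell viability signal at or above a set limit, and enough replicates individually reaching it; inconclusive means meets only the mean limit or only the replicate share; inactive means meets neither condition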
A number is an active result; – = inactive; ? = inconclusive; · = not tested or not shown. The full list was thinned out, with hits kept by preference.

SMILES	GASC1 inh	T cruzi growth-1	IDH1 mut inh	T cruzi growth-2	T cruzi growth-3	3T3 cytotox	3T3 cytotox 2
Cc1ccc(S(=O)(=O)N(C)C[C@@H]2OCCCC[C@H](C)Oc3ccc(NC(=O)Nc4ccccc4)cc3C(=O)N([C@H](C)CO)C[C@@H]2C)cc1	–	106	·	106	–	–	–
COc1cccc(S(=O)(=O)Nc2ccc3c(c2)OC[C@H](C)N(Cc2ccccc2F)C[C@@H](C)[C@H](OC)CN(C)C3=O)c1	–	–	–	·	·	·	·
COc1cc(O)c2c(=O)c(O[C@@H]3O[C@H](CO[C@@H]4O[C@@H](C)[C@H](O)[C@@H](O)[C@H]4O)[C@@H](O)[C@H](O)[C@H]3O)c(-c3ccc(O)c(O)c3)oc2c1	·	·	–	·	·	·	·
COC(=O)c1c(-c2ccc(OC)c(OC)c2)csc1NC(=O)COc1ccccc1	·	·	–	·	·	·	·
CO[C@@H]1CN(C)C(=O)c2ccc(NC(=O)NC(C)C)cc2OC[C@@H](C)N(Cc2ccccn2)C[C@@H]1C	–	–	–	·	·	·	·
COC(=O)c1sc2ncn(CC(=O)Nc3ccccc3OC)c(=O)c2c1C	·	·	–	·	·	·	·
C[C@H]1CN([C@@H](C)CO)S(=O)(=O)c2ccc(-c3ccncc3)cc2O[C@@H]1CN(C)Cc1ccccc1	–	–	–	·	·	·	·
O=C(NCCN1CCCCC1)[C@H]1N[C@H]2c3ccc(-c4cccnc4)c(=O)n3C[C@H]2[C@@H]1CO	–	–	·	·	·	·	·
C[C@@H]1CN([C@H](C)CO)C(=O)c2cc(NC(=O)Nc3ccc(F)cc3)ccc2O[C@@H](C)CCCCO[C@H]1CN(C)S(=O)(=O)c1ccc(Cl)cc1	·	–	–	·	·	·	·
O=C(C[C@@H]1CC[C@H]2[C@@H](COC[C@@H](O)CN2CCC(F)(F)F)O1)N1CCC(Cc2ccccc2)CC1	–	–	·	·	·	·	·
Cc1cccc(-c2nc3cc(NC(=O)COc4ccccc4[N+](=O)[O-])ccc3o2)c1	·	·	–	·	·	·	·
C[C@H](CO)N1C[C@H](C)[C@H](CN(C)C(=O)Nc2cccc3ccccc23)OCCCC[C@H](C)Oc2ccc(NC(=O)Nc3ccc(F)cc3)cc2C1=O	–	?	–	100.8	–	–	–
COc1cccc(-c2ccc([C@@H]3[C@H](CO)N4CCCCN(S(=O)(=O)c5cccs5)C[C@@H]34)cc2)c1	–	–	·	·	·	·	·
C[C@H]1CN([C@@H](C)CO)C(=O)c2cc(C3=CCCC3)cnc2O[C@H]1CN(C)Cc1cccc(F)c1	–	–	–	·	·	·	·
CS(=O)(=O)N1[C@H](C#N)[C@@H](c2ccc(C#CC3CC3)cc2)[C@@H]1CO	–	107	·	100	–	–	–
C[C@H]1CN([C@@H](C)CO)C(=O)Cc2cc(NC(=O)Cc3ccccc3)ccc2O[C@H]1CN(C)Cc1ccc(-c2ccccc2)cc1	–	–	–	·	·	·	·
C/C=C/c1ccc2c(c1)O[C@H](CN(C)CC1CC1)[C@H](C)CN([C@H](C)CO)S2(=O)=O	–	–	–	·	·	·	·
C[C@@H]1CN([C@H](C)CO)C(=O)c2cccc(NC(=O)c3nc4ccccc4s3)c2O[C@@H]1CN(C)Cc1ccccc1	–	?	–	100	–	–	–
COC(=O)C(C(C)c1c[nH]c2ccccc12)[N+](=O)[O-] (centres undefined)	·	·	–	·	·	·	·
O=C(C[C@H]1CC[C@H]2[C@@H](COC[C@H](O)CN2C(=O)Nc2ccc(Cl)c(Cl)c2)O1)NCc1ccncc1	–	153	·	110	–	–	–
CN1C(=O)c2ccccc2-n2c(nc3ccccc3c2=O)[C@@]12O[C@H]2c1ccccc1	·	·	–	·	·	·	·
Cc1nnc2sc(-c3ccccc3NC(=S)NC(=O)CC34CC5CC(CC(C5)C3)C4)nn12	·	·	–	·	·	·	·
CN1c2ccc(-c3ccc(F)cc3)cc2[C@@H]2[C@@H](CCN2C(=O)c2ccncc2)[C@H]1CO	–	–	·	·	·	·	·
N#Cc1cccc(-c2ccc([C@@H]3[C@@H](CO)N4CCCCN(C(=O)Nc5ccc(F)cc5)C[C@@H]34)cc2)c1	–	109	·	106	–	47	98
C[C@H]1CCCCO[C@@H](CN(C)C(=O)NC2CCCCC2)[C@@H](C)CN([C@@H](C)CO)C(=O)c2cc(NS(=O)(=O)c3ccccc3)ccc2O1	–	102.5	–	–	–	–	–
SMILES	GASC1 inh	T cruzi growth-1	IDH1 mut inh	T cruzi growth-2	T cruzi growth-3	3T3 cytotox	3T3 cytotox 2
CCC(=O)N(C)C[C@@H]1Oc2cc(C#CC3CCCCC3)ccc2S(=O)(=O)N([C@@H](C)CO)C[C@@H]1C	–	?	·	100	–	–	106
Cc1nc2nc[nH]n2c(=O)c1NS(=O)(=O)c1ccc2c(c1)CCCC2	·	·	–	·	·	·	·
Cc1ccccc1S(=O)(=O)N1CC[C@@H]2[C@H]1c1cc(-c3ccc(F)cc3)ccc1N[C@@H]2CO	–	–	·	·	·	·	·
CCC(=O)N1[C@@H]2c3ccc(-c4cccc(F)c4)c(=O)n3C[C@@H]2[C@@H](CO)[C@@H]1C(=O)N1CCCCC1	–	·	·	·	·	·	·
C[C@@H]1CCCCO[C@H](CN(C)C(=O)Nc2ccc(C(F)(F)F)cc2)[C@H](C)CN([C@H](C)CO)C(=O)c2cc(NC(=O)c3ccccc3)ccc2O1	–	102	–	110	106	–	–
CN1C(=O)c2cc(NC(=O)c3ccc(F)c(F)c3)ccc2OC[C@@H]2O[C@@H](CC(=O)N[C@@H]3CCN(Cc4ccccc4)C3)CC[C@H]21	–	101	·	108	–	–	–
O=C(Nc1sc2c(c1C(=O)NCC1CCCO1)CCCC2)c1ccc(Cl)cc1Cl (centres undefined)	·	·	–	·	·	·	·
CCc1cccc(C)c1NC(=O)CSc1nnc(C)n1-c1ccc(F)cc1	·	·	–	·	·	·	·
O=C(CSC1CC(=O)N(c2ccccc2)C1=O)Nc1cccc(Br)c1 (centres undefined)	·	·	–	·	·	·	·
CCc1cnc(N2[C@H](CO)[C@H](c3ccc(C4=CCCCC4)cc3)[C@@H]2C#N)s1	–	103	·	104	102	38	40
C[C@@H]1CCCCO[C@@H](CN(C)S(=O)(=O)c2cccs2)[C@@H](C)CN([C@H](C)CO)C(=O)c2cc(NS(=O)(=O)c3ccccc3)ccc2O1	·	–	·	·	·	·	·
C[C@@H]1CN([C@H](C)CO)C(=O)c2cc(NC(=O)Nc3cccc4ccccc34)ccc2O[C@@H]1CN(C)S(=O)(=O)c1ccc(Cl)cc1	–	97.9	–	107.1	–	–	48.9
CN1c2ccc(-c3cccc(F)c3)cc2[C@@H]2[C@@H](CCN2C(=O)C2CC2)[C@H]1CO	–	100	·	102	101	–	91
CC(Oc1cccc(NC(=O)c2ccc([N+](=O)[O-])cc2)c1)C(=O)c1cccc(Cl)c1 (centres undefined)	·	·	–	·	·	·	·
COc1cccc(NC(=O)CSC2=C(C#N)C(c3cccc(Br)c3)CC(=O)N2)c1 (centres undefined)	·	·	–	·	·	·	·
O=C(CSc1nc2ncccc2[nH]1)Nc1ccccc1Cl	·	·	–	·	·	·	·
Cc1noc(C)c1S(=O)(=O)N(C)C[C@@H]1OCCCC[C@@H](C)Oc2ccc(NC(=O)Nc3cccc4ccccc34)cc2C(=O)N([C@@H](C)CO)C[C@H]1C	–	103.9	–	–	–	–	–
